From paper PMC2886590 (Journal of molecular biology, 2010)
Residue numbers refer to the chain shown, from its start. Names and notes keep the numbering of the source. Each block holds one molecule with its values, some of them ahead of it.

Experiments:
[1] = system: MEIS1 promoter; assay: ChIP: MLL occupancy at MEIS1; format: cell-based; conditions: HA-tagged full-length MLL, 293T cells
Procedure, shortened: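 293T cells were transfected with HA-tagged full-length MLL, wild type or point mutant, for two days. ChIP was then run with the indicated antibodies. Quantitative PCR was done on ChIP-bound and input DNA at the MEIS1 promoter, with a MEIS1 3' genomic region for comparison.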

[2] = MLL protein levels by western blot; format: cell-based; conditions: 293T cells, Fig. 3B
[3] = system: histone H3 tail (H3K4me3); format: binding; conditions: mutant PHD3; pull-down, microarray and NMR
Procedure, shortened: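 GST-fused MLL PHD3 (residues 1565-1627), wild type or mutant, was expressed in E. coli BL21(DE3) pLysS and purified on glutathione resin. It was incubated with C-terminally biotinylated histone H3 tail peptides (residues 1-21) on streptavidin beads in 50 mM Tris pH 7.5, 150 mM NaCl, 0.05% NP-40. Beads were washed five times, and bound protein was detected by anti-GST western blot. GST-PHD3 without peptide served as control.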

[4] = system: H3K4me3 peptide; assay: NMR titration of PHD3 mutants with H3K4me3 peptide; format: binding; conditions: data not shown; for H3K4me3 binding of mutant (1H,15N HSQC): 0.2 mM 15N-labeled mutant PHD3, H3K4me3 12-mer peptide; for changes in 1H,15N HSQC spectra induced by H3K4me3 peptide: 0.2 mM 15N-labeled mutant PHD3
Procedure, shortened: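 PHD3 finger (residues 1565-1627, wild type or mutant) was expressed as a GST fusion in E. coli BL21(DE3) pLysS grown in 15NH4Cl minimal medium. It was affinity-purified, GST-cleaved, size-exclusion purified and held in 25 mM d11-Tris pH 6.8, 150 mM KCl, 10 mM deuterated DTT and 7% 2H2O. 12-mer histone tail peptides were added stepwise to 0.2 mM protein, and normalized chemical shift changes were tracked in 1H,15N HSQC spectra.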

ability to recognize H3K4me3 [3]: more severely compromised
B2: W1594A: "loss-of-structure" MLL PHD3 point mutant (PHD3 in vitro; full-length MLL in cells) (protein)
chain: KGNFCPLCDKCYDDDDYESKMMQCGKCDRAVHSKCENLSDEMYEILSNLPESVAYTCVNCTER
modifications: left off: GST, end not stated, kept
protein stability in vivo [2]: reduced stability in vivo

MEIS1 occupancy [1]: also occupied the MEIS1 promoter
B5: D1592A: MLL PHD3 point mutant, acidic residue replaced with Ala (PHD3 in vitro; full-length MLL in cells) (protein)
chain: B2 chain with D28A, A30W
modifications: left off: GST, end not stated, kept

The remaining lines, values behind:

B1: F1568A: MLL PHD3 point mutant (GST-PHD3 in vitro; engineered into full-length MLL in cells) (protein)
chain: B2 chain with F4A, A30W
modifications: left off: GST, end not stated, kept
MEIS1 occupancy [1]: also occupied the MEIS1 promoter

B3: M1585A: "loss-of-function" MLL PHD3 point mutant (PHD3 in vitro; full-length MLL in cells) (protein)
chain: B2 chain with M21A, A30W
modifications: left off: GST, end not stated, kept
H3K4me3 binding of mutant (1H,15N HSQC) [4]: binding was essentially abolished
changes in 1H,15N HSQC spectra induced by H3K4me3 peptide [4]: small to negligible changes
MEIS1 occupancy [1]: also occupied the MEIS1 promoter
ability to recognize H3K4me3 [3]: more severely compromised

B4: Y1576A: MLL PHD3 finger point mutant, tested in vitro only (protein)
chain: B2 chain with Y12A, A30W
modifications: left off: GST, end not stated, kept
H3K4me3 binding of mutant (1H,15N HSQC) [4]: binding was essentially abolished
changes in 1H,15N HSQC spectra induced by H3K4me3 peptide [4]: small to negligible changes
ability to recognize H3K4me3 [3]: more severely compromised
